The values that follow come from ChEMBL document CHEMBL4619797, “Antiglioma Activity of Aryl and Amido-Aryl Acetamidine Derivatives Targeting iNOS: Synthesis and Biological Evaluation” (ACS Med Chem Lett, 2020).

The structures appear in SMILES notation. Activity calls are given as the source filed them. No cut-off for these calls is given here.

Data set [1] has as its target T1, Nitric oxide synthase, inducible (Homo sapiens, UniProt P35228). In words: Inhibition of recombinant N-terminal His-tagged human iNOS expressed in Escherichia coli at 1 uM using L-arginine as substrate preincubated for 15 mins followed by NADPH addition and measured after 20 mins by OPA/NAC reagent based HPLC-fluorimetric analysis relative to control. The method, boiled down: (§1)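 Primary screen: percent inhibition of iNOS and nNOS measured at 1 μM compound; mean ± SD of triplicate experiments.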

Data set [2] concerns the target T2, Nitric oxide synthase 1 (Homo sapiens, UniProt P29475). Description: Inhibition of recombinant human nNOS expressed in Escherichia coli at 1 uM using L-arginine as substrate preincubated for 15 mins followed by NADPH addition and measured after 20 mins by OPA/NAC reagent based HPLC-fluorimetric analysis relative to control. The method, boiled down: as §1
In data set [3] the target is T3, Nitric oxide synthase 3 (Homo sapiens) (UniProt P29474).
T3 sequence (whole entry): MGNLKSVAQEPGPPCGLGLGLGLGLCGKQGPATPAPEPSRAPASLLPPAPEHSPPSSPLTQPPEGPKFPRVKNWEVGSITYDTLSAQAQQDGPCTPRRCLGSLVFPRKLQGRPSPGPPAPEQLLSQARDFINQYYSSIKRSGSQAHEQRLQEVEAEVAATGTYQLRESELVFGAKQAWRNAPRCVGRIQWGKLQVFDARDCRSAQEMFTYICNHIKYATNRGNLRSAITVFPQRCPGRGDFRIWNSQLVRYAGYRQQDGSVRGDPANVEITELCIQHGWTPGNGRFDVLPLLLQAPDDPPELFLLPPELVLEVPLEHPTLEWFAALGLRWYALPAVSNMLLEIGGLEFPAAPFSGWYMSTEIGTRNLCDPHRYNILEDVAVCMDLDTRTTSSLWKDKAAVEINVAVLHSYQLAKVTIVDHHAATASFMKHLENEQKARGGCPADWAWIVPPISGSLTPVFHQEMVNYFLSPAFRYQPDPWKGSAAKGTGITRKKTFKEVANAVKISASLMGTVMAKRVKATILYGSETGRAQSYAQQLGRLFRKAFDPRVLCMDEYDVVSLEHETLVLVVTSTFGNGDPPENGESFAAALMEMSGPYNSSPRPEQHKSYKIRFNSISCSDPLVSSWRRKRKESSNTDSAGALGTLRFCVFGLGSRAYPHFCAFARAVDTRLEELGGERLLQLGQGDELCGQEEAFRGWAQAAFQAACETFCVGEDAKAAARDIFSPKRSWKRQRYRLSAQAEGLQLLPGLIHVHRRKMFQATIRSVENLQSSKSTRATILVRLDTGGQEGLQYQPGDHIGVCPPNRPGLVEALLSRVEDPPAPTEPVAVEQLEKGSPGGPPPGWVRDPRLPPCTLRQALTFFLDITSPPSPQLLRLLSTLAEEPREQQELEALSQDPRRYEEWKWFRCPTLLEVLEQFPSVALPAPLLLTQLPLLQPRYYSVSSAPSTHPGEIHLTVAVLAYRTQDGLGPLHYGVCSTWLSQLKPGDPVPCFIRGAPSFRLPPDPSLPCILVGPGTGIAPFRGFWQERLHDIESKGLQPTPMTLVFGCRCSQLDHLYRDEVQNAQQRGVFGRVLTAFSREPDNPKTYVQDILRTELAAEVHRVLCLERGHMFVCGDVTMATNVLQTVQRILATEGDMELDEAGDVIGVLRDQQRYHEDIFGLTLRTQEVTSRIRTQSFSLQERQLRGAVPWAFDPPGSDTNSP
In words: Inhibition of human eNOS at 10 uM using L-arginine as substrate preincubated for 15 mins followed by NADPH addition and measured after 20 mins by OPA/NAC reagent based HPLC-fluorimetric analysis relative to control. The method, boiled down: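 eNOS percent inhibition screened at 10 μM compound; mean ± SD of triplicate experiments.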

For data set [4], the system named is C6. Description: Antiproliferative activity against rat C6 cells assessed as inhibition of cell proliferation at 500 uM after 24 hrs by MTT assay. In kind it is functional, cell-based. In a few lines: (§2)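 C6 rat glioma cells exposed 24 h to increasing concentrations (0–1500 μM); metabolic activity by MTT, expressed as percent of untreated cultures (100%); means ± SD of three replicates.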
(In general: Formazan colour is commonly taken as a measure of viable cells.)

The subject of data set [5] is C6. In words: Antiproliferative activity against rat C6 cells assessed as inhibition of cell proliferation at 500 uM after 24 hrs by MTT assay relative to control. In kind it is functional. The following applies: C6, 24 h. The method, boiled down: as §2
Data set [6] concerns the target T1, Nitric oxide synthase, inducible. In words: Inhibition of recombinant N-terminal His-tagged human iNOS expressed in Escherichia coli using L-arginine as substrate preincubated for 15 mins followed by NADPH addition and measured after 20 mins by OPA/NAC reagent based HPLC-fluorimetric analysis. The method, boiled down:
(§3)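 IC50 against human iNOS, nNOS and eNOS from experiments in triplicate at seven different concentrations; mean ± SD reported.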

Data set [7] addresses T2, Nitric oxide synthase 1. Description: Inhibition of recombinant human nNOS expressed in Escherichia coli using L-arginine as substrate preincubated for 15 mins followed by NADPH addition and measured after 20 mins by OPA/NAC reagent based HPLC-fluorimetric analysis. The method, boiled down: as §3
Data set [8] concerns the target T4, Nitric oxide synthase 3 (Homo sapiens, UniProt P29474).
T4 sequence (P29474 whole entry): T3 sequence (whole entry)
In words: Inhibition of human eNOS using L-argininge as substrate preincubated for 15 mins followed by NADPH addition and measured after 20 mins by OPA/NAC reagent based HPLC analysis. In a few lines: as §3

For data set [9], the target named is Nitric oxide sythases; iNOS & nNOS (Homo sapiens) (UniProt P29475+P35228). In words: Selectivity index, ratio of IC50 for recombinant human nNOS expressed in Escherichia coli to IC50 for recombinant N-terminal His-tagged human iNOS expressed in Escherichia coli. The method, boiled down: (§4)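 Ratio of IC50 values for human eNOS or nNOS to that for human iNOS, each IC50 from triplicate runs at seven concentrations.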
Chain of Nitric oxide sythases; iNOS & nNOS (Homo sapiens) (P29475 whole entry, looked up): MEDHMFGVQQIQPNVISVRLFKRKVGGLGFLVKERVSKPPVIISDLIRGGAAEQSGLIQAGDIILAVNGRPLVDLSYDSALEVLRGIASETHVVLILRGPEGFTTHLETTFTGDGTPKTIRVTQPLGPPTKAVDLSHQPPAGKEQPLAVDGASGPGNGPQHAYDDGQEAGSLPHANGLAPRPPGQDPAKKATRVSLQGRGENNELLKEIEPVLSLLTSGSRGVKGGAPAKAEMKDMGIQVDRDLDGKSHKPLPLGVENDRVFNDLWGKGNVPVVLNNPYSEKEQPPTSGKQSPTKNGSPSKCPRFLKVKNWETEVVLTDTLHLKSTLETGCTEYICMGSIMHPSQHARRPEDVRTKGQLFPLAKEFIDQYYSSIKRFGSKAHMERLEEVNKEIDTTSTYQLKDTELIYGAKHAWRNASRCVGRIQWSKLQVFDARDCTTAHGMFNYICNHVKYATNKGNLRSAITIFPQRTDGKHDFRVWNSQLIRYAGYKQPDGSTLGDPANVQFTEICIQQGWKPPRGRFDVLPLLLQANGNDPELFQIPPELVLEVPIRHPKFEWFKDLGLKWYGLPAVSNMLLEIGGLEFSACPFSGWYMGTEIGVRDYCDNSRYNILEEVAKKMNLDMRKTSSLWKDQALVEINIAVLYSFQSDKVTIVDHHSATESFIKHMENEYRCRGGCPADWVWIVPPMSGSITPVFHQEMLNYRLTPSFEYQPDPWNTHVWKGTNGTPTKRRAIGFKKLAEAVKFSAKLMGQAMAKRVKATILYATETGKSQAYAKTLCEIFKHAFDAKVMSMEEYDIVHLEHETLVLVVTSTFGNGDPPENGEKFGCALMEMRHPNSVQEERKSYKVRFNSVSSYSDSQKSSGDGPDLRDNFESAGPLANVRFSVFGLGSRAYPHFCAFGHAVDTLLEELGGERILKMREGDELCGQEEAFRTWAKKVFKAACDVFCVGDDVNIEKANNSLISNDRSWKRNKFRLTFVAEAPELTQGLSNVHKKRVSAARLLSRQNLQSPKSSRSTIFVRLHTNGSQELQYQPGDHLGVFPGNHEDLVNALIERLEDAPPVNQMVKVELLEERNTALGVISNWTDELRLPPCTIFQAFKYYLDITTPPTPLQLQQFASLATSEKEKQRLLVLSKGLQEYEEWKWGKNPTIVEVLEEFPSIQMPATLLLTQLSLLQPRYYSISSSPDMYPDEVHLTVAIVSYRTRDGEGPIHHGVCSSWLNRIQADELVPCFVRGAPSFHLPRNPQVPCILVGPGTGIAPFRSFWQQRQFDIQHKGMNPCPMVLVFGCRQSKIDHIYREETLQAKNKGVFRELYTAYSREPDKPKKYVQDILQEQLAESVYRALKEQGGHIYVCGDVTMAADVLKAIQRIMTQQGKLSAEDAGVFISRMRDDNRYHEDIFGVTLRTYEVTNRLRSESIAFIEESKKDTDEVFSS
Chain of Nitric oxide sythases; iNOS & nNOS (Homo sapiens) (P35228 whole entry, looked up): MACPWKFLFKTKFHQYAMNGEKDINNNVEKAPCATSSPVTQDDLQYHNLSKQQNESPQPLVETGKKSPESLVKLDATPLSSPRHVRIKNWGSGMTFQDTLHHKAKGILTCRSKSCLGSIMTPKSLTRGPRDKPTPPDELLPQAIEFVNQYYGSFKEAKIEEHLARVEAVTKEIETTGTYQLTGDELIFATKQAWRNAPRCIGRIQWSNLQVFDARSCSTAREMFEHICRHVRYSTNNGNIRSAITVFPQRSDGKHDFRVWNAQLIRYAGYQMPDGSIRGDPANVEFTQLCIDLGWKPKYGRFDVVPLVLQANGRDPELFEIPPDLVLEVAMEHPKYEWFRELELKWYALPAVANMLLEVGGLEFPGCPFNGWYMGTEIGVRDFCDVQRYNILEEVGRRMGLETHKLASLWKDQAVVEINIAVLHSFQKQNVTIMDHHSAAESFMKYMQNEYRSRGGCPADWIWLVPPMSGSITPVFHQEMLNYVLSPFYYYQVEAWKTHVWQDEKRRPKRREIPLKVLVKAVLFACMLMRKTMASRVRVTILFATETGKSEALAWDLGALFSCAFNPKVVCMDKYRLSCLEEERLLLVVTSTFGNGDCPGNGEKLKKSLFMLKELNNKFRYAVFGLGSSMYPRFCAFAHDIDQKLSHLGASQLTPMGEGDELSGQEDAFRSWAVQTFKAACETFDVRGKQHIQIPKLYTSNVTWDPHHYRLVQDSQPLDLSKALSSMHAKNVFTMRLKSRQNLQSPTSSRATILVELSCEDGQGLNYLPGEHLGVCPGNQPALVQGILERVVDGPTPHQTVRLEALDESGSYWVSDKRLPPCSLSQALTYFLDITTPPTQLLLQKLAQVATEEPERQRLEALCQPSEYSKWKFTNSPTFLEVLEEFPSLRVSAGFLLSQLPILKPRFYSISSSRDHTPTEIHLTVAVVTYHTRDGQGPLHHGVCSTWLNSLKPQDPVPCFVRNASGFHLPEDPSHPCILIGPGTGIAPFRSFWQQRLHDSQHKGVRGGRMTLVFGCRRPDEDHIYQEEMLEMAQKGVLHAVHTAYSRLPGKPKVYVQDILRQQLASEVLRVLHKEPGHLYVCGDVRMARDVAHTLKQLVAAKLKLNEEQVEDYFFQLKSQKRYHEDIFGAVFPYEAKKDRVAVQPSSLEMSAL

Data set [10] is filed under the species Homo sapiens. Description: Selectivity index, ratio of IC50 for recombinant human eNOS to IC50 for recombinant N-terminal His-tagged human iNOS expressed in Escherichia coli. The method, boiled down:
as §4

Data set [11] is described as follows: Cytotoxicity against rat CTX/TNA2 cells assessed as reduction in cell metabolic activity at 1500 uM after 24 hrs by MTT assay. In kind it is ADME, cell-based. In a few lines:
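Rat astrocytes (CTX) exposed 24 h to increasing concentrations up to 1500 μM; metabolic activity by MTT, expressed as percent of untreated (0 μM) cultures set at 100%; means ± SD of three replicates.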

For data set [12], the system named is C6. In words: Antiproliferative activity against rat C6 cells assessed as reduction in cell metabolic activity after 24 hrs by MTT assay. The data set is classed as functional, cell-based. In a few lines:
as §2

Data set [13] has as its system C6. In words: Antiproliferative activity against rat C6 cells assessed as cell metabolic activity at 50 uM after 24 hrs by MTT assay relative to control. The data set is classed as functional. The method, boiled down:
as §2

For data set [14], the system named is C6. Description: Antiproliferative activity against rat C6 cells assessed as cell metabolic activity at 750 uM after 24 hrs by MTT assay relative to control. The data set is classed as functional. In a few lines:
as §2

Data set [15] has as its system C6. Description: Antiproliferative activity against rat C6 cells assessed as cell metabolic activity at 1000 uM after 24 hrs by MTT assay relative to control. The data set is classed as functional. The method, boiled down:
as §2

The subject of data set [16] is C6. In words: Antiproliferative activity against rat C6 cells assessed as cell metabolic activity at 1500 uM after 24 hrs by MTT assay relative to control. In kind it is functional. In a few lines:
as §2

Data set [17] relates to C6. In words: Antiproliferative activity against rat C6 cells assessed as increase in LDH release after 24 hrs by CytoTox 96 Non-Radioactive assay. In kind it is functional, cell-based. In general terms: LDH in the medium is a marker of cell lysis.
For data set [18], the system named is C6. Description: Antiproliferative activity against rat C6 cells assessed as LDH release at 250 uM after 24 hrs by CytoTox 96 Non-Radioactive assay (reference value: 13.49%). The data set is classed as functional.
Data set [19] relates to C6. In words: Antiproliferative activity against rat C6 cells assessed as LDH release at 500 to 1000 uM after 24 hrs by CytoTox 96 Non-Radioactive assay (reference value: 13.49%). The data set is classed as functional.

T1 sequence (P35228 whole entry): as the sequence (P35228 whole entry, looked up) above
T2 sequence (P29475 whole entry): as the sequence (P29475 whole entry, looked up) above

One may read the inhibition as the share of the control response that was lost under treatment. For the compound `CC(=N)Nc1ccc(C(=O)O)cc1`, the values for the inhibition in data set [1], in [2] and in [3] were 86%, 14% and 62%, respectively.
For the compound `CC(=N)NCc1cccc(CNC(=O)C2CCCN2)c1` (stereo not drawn), in data set [4], the outcome was inactive.
As to `CC(=N)NCc1ccc(C(=O)O)cc1`, the inhibition in [1] stood at 70%; in data set [2] it was 0%; in data set [3] it was 4%.
For `CC(=N)Nc1nc(-c2ccc(Cl)cc2)cs1`, the inhibition in data set [1] is 100%; in [2], 13%; in data set [3], 4%.
As to `CC(=N)NCc1ccc(C(=O)Nc2ccc(F)cc2)cc1`, the results for the inhibition in data set [1], in [2] and in data set [3] were 87%, 97% and 0%, respectively.
The matching figures for `CC(=N)Nc1ccc(S(=O)(=O)Nc2nccs2)cc1`: 81%, 47% and 3%.
Consider `CC(=N)Nc1ccc(F)cc1`, for which the inhibition in data set [1] was found to be 85%; in [2], 10%; in data set [3], 0%.
`Cn1nnc2c(C(N)=O)ncn2c1=O` [TEMOZOLOMIDE]: the inhibition at 500 µM in [5] was 12%.
Take `CC(=N)NCc1ccc(F)cc1`: the inhibition in data set [1] is 93%; in data set [2] it was 0%; in [3], 5%.
The matching figures for `CC(=N)Nc1ccc(C(=O)Nc2nccs2)cc1`: 84%, 96% and 0%.
For `CC(=N)NCc1cccc(CN)c1`, the outcome in data set [4] was inactive.
Turning to `CC(=N)NCc1ccc(C(=O)Nc2nccs2)cc1`, the values for the inhibition in data set [1], in [2] and in data set [3] were 100%, 0% and 0%, respectively.
As a reminder, the IC50 is the midpoint of a concentration-inhibition curve. Take `CC(N)C(=O)Cc1cn[nH]c1` (stereo not drawn): the IC50 in data set [6] was determined as 681 nM.
As for `CC(=N)Nc1nc(-c2ccccc2)cs1`, the values for the inhibition in [1], in data set [2] and in [3] were 100%, 2% and 14%, respectively.
On to `CC(=N)NCc1cccc(CNC(=O)CCC(=O)O)c1`, for which the IC50 in data set [6] amounted to 428 nM.
Take `Br.CC(=N)Nc1ccc(C(=O)Nc2ccc(F)cc2)cc1`: the results for the inhibition in data set [1], in data set [2] and in data set [3] were 100%, 0% and 0%, respectively. Also, the IC50 in data set [6] is 11 nM; in data set [7], 6200 nM; in data set [8], more than 10000 nM. Further, the Ratio IC50 in [9] is 563; in [10], more than 900. Moreover, the Activity entry in [11] is “Toxic”; in data set [12], “Dose-dependent effect”; in [13] it was 86.45%; in [14] it was 64.86%; in [15] it was 65.22%; in data set [16], 64.42%. In addition, the Activity result was “Dose-dependent effect” in data set [17], 22.48% in [18] and 27% in data set [19]. Moreover, in data set [5], the inhibition at 500 µM worked out at 31%.
